From ChEMBL document CHEMBL4400528, “Discovery and Optimization of Selective and in Vivo Active Inhibitors of the Lysophosphatidylserine Lipase α/β-Hydrolase Domain-Containing 12 (ABHD12)” (J Med Chem, 2019)
The source made the active and inactive calls. The calls are words filed in the database; no cut-off is given here.

Experiments:
[1] = molecular target: T1, Lysophosphatidylserine lipase ABHD12 (Mus musculus) (UniProt Q99LR1); experiment: Inhibition of JJH350 binding to ABHD12 in mouse brain membrane proteome at 10 uM after 20 mins by CuAAC based fluorescence scanning assay relative to control; type: cell membranes
T1 sequence (whole entry): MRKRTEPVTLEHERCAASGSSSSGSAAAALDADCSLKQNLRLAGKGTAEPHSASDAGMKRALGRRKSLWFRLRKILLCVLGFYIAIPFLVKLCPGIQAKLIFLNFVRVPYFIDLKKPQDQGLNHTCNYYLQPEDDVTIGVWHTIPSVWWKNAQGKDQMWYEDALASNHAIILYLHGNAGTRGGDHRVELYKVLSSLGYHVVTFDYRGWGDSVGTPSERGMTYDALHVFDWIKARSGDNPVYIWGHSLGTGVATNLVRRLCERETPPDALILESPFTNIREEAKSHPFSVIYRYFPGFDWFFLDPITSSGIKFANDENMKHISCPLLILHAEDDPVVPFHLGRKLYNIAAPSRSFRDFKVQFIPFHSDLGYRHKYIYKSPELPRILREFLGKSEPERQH
Summary of the method: (§1)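 Brain membrane fraction (1 mg/mL; DPBS homogenate, 16,000 x g pellet) treated with inhibitor for 20 min at room temperature. JJH350 (2 μM) added for 45 min at 37 °C, then CuAAC with rhodamine-PEG3-azide, CuSO4, TBTA and TCEP for 1 h at room temperature. Run on 10% SDS-PAGE and read by in-gel fluorescence. ABHD12 band normalized to control-treated sample (100%); IC50 from log dose-response fit.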

[2] = molecular target: T1, Lysophosphatidylserine lipase ABHD12 (Mus musculus); experiment: Inhibition of JJH350 binding to ABHD12 in mouse brain membrane proteome at 2 uM after 20 mins by CuAAC based fluorescence scanning assay relative to control; type: cell membranes; summary of the method: as §1
[3] = molecular target: T2, Lysophosphatidylserine lipase ABHD12 (Mus musculus, UniProt Q99LR1); experiment: Inhibition of JJH350 binding to ABHD12 in mouse brain membrane proteome incubated for 20 mins by CuAAC fluorescence dependent gel-based competitive ABPP assay; type: cell membranes; summary of the method: as §1
T2 sequence (Q99LR1 whole entry): T1 sequence (whole entry)

[4] = molecular target: T2, Lysophosphatidylserine lipase ABHD12; experiment: Inhibition of FP-Rh probe binding to ABHD12 in mouse brain membrane proteome incubated for 45 mins by CuAAC fluorescence dependent gel-based competitive ABPP assay; type: cell membranes
Summary of the method: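 Mouse brain membrane proteome (1 mg/mL) preincubated with inhibitor for 45 min at 37 °C. Labelled with FP-Rh (1 μM) or JJH350 (2 μM) for 45 min at 37 °C. JJH350 samples were clicked to Rh-N3 (25 μM) by CuAAC for 60 min at room temperature. Read by 10% SDS-PAGE and in-gel fluorescence scanning. Band intensity taken relative to control (100%), and IC50 from log(inhibitor) vs normalized response.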

[5] = molecular target: T3, Lysophosphatidylserine lipase ABHD12 (Homo sapiens) (UniProt Q8N2K0); experiment: Time dependent inhibition of FP-Rh binding to ABHD12 (unknown origin) expressed in HEK293T cell membranes by gel-based ABPP assay
T3 sequence (whole entry): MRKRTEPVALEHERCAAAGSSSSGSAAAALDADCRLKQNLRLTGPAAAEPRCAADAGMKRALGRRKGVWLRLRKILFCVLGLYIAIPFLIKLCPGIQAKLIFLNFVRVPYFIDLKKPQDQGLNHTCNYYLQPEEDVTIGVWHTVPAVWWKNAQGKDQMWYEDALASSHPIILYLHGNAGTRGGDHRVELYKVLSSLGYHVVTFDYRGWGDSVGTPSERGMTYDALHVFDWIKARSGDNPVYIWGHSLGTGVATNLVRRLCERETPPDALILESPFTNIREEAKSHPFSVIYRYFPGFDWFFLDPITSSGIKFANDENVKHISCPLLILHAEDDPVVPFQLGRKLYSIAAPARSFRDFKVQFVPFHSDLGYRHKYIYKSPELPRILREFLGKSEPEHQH

[6] = molecular target: T3, Lysophosphatidylserine lipase ABHD12 (Homo sapiens); experiment: Inhibition of ABHD12 (unknown origin) expressed in HEK293T cell membranes at 10 uM using 17:1 lyso-PS as substrate preincubated for 20 mins followed by substrate addition measured after 30 mins by LC-MS analysis
Summary of the method: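 Membranes from HEK293T overexpressing ABHD12 (0.25 mg/mL) in DPBS preincubated with compound for 20 min at room temperature. 17:1 lyso-PS added (100 μM final) and incubated 30 min at 37 °C. Quenched with 2:1 CHCl3/MeOH containing 1 nmol 15:0 FFA internal standard. Organic phase analyzed by LC-MS on C18 with NH4OH-containing gradient.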

[7] = molecular target: T3, Lysophosphatidylserine lipase ABHD12 (Homo sapiens); experiment: Inhibition of ABHD12 in PMA-differentiated human THP1 cells assessed as increase in CCL4 production at 1 uM treated simultaneously with IFN-gamma/LPS for 24 hrs and measured 6 to 24 hrs after stimulation
Summary of the method: (§2)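 THP-1 cells grown in RPMI/10% FBS/0.05 mM 2-mercaptoethanol, plated 2.5×10^6 per well. Treated 24 h with 150 ng/mL PMA, washed, rested 24 h. Polarized to M1 with 20 ng/mL IFN-γ plus 10 pg/mL LPS for 24 h. Compound or DMSO (test 0.1–1 μM) present at every step. Media sampled 6 and 24 h after stimulation; cytokines by MSD V-Plex. Mean ± SEM, four biological experiments.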

[8] = molecular target: T3, Lysophosphatidylserine lipase ABHD12 (Homo sapiens); experiment: Inhibition of ABHD12 in PMA-differentiated human THP1 cells assessed as increase in TNF-alpha production at 1 uM treated simultaneously with IFN-gamma/LPS for 24 hrs and measured 6 to 24 hrs after stimulation; summary of the method: as §2
[9] = molecular target: T3, Lysophosphatidylserine lipase ABHD12 (Homo sapiens); experiment: Inhibition of ABHD12 in PMA-differentiated human THP1 cells assessed as increase in IL-1beta production at 1 uM treated simultaneously with IFN-gamma/LPS for 24 hrs and measured 6 to 24 hrs after stimulation; summary of the method: as §2
[10] = molecular target: T3, Lysophosphatidylserine lipase ABHD12 (Homo sapiens); experiment: Inhibition of ABHD12 in PMA-differentiated human THP1 cells assessed as increase in CCL3 production at 1 uM treated simultaneously with IFN-gamma/LPS for 24 hrs and measured 6 to 24 hrs after stimulation; summary of the method: as §2
[11] = test system: Mus musculus; experiment: In vivo inhibition of JJH350 binding to ABHD12 in mouse at 30 mg/kg, ip treated for 4 hrs by CuAAC based fluorescence scanning assay; type: functional, organism-based
Summary of the method: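 Mice injected i.p. at 10 μL/g body weight with fresh suspension in EtOH/PEG40/DPBS 1:1:18. Anesthetized with isoflurane, killed by cervical dislocation, tissues harvested. Tissues dounce-homogenized in DPBS; membrane fraction from 16,000 x g spin. Labelled with JJH350, then CuAAC to rhodamine-azide, SDS-PAGE and fluorescence scanning.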

| inhibition [1] | inhibition [2] | IC50 [3] | SMILES | further results |
| --- | --- | --- | --- | --- |
| 96% | 66% | – | FC(F)(F)c1cnc(N2CCC(NC(=S)Nc3ccccc3)CC2)c(Cl)c1 | – |
| 61% | 31% | – | CN(C(=S)Nc1cccnc1)C1CCN(c2ncc(C(F)(F)F)cc2Cl)CC1 | – |
| – | – | 1.9 µM | S=C(Nc1cccnc1)NC1CCN(c2cc(Oc3ccccc3)ccn2)CC1 | – |
| – | – | – | COc1ccc(N2CCN(C(=O)ON3C(=O)C4CN(Cc5ccc(Oc6ccccc6)cc5)CCN4C3=O)CC2)cc1 (centres undefined) | IC50 [4]: > 10 µM |
| 63% | 19% | – | FC(F)(F)c1cnc(N2C3CCC2CC(NC(=S)Nc2cccnc2)C3)c(Cl)c1 (centres undefined) | – |
| 90% | 54% | – | FC(F)(F)c1cnc(NCCCCCNC(=S)Nc2cccnc2)c(Cl)c1 | – |
| 2% | 0% | – | FC(F)(F)c1cnc(N2CCC(NC(=S)Nc3cnc4ccccc4c3)CC2)c(Cl)c1 | – |
| – | – | 0.63 µM | FC(F)(F)c1cccc(N2CCC(NC(=S)Nc3cccnc3)CC2)n1 | – |
| – | – | > 5 µM | FC(F)(F)c1cccnc1N1CCC(NC(=S)Nc2cccnc2)CC1 | – |
| – | – | 0.3 µM | FC(F)(F)c1ccnc(N2CCC(NC(=S)Nc3cccnc3)CC2)c1Cl | – |
| 96% | 89% | 1.1 µM | FC(F)(F)c1cnc(N2CCC(NC(=S)Nc3cccnc3)CC2)c(Cl)c1 | TDI [5]: inactive |
| – | – | 0.18 µM | N#Cc1c(Oc2ccc(OC(F)(F)F)cc2)ccnc1N1CCC(NC(=S)Nc2cccnc2)CC1 | – |
| – | – | 3.1 µM | Cc1cnc(N2CCC(NC(=S)Nc3cccnc3)CC2)c(Cl)c1 | – |
| – | – | 0.54 µM | FC(F)(F)c1cc(Cl)nc(N2CCC(NC(=S)Nc3cccnc3)CC2)c1 | – |
| – | – | 0.089 µM | FC(F)(F)Oc1cccc(Oc2ccnc(N3CCC(NC(=S)Nc4cccnc4)CC3)c2Cl)c1 | – |
| – | – | 2.1 µM | S=C(Nc1cccnc1)NC1CCN(c2cc(Cl)ccn2)CC1 | – |
| – | – | 0.64 µM | FC(F)(F)c1ccnc(N2CCC(NC(=S)Nc3cccnc3)CC2)c1 | – |
| – | – | 0.41 µM | FC(F)(F)Oc1ccc(Oc2ccnc(N3CCC(NC(=S)Nc4cccnc4)CC3)c2)cc1 | – |
| 0% | 0% | – | FC(F)(F)c1cnc(NCCCNC(=S)Nc2cccnc2)c(Cl)c1 | – |
| – | – | > 50 µM | Cc1cnc(N2CCN(NC(=S)Nc3cccnc3)CC2)c(Cl)c1 | inhibition [6]: inactive |
| 70% | 22% | – | FC(F)(F)c1cnc(NCCCCCCNC(=S)Nc2cccnc2)c(Cl)c1 | – |
| 0% | 0% | – | FC(F)(F)c1cnc(N2CCC(NC(=S)N3CCCc4ccccc43)CC2)c(Cl)c1 | – |
| 29% | 1% | – | O=C(Nc1cccnc1)NC1CCN(c2ncc(C(F)(F)F)cc2Cl)CC1 | – |

| inhibition [1] | inhibition [2] | IC50 [3] | SMILES | further results |
| --- | --- | --- | --- | --- |
| – | – | 3.4 µM | S=C(Nc1cccnc1)NC1CCN(c2cc(OC3CCCCC3)ccn2)CC1 | – |
| 4% | 0% | – | FC(F)(F)c1cnc(N2CCCC(NC(=S)Nc3cccnc3)C2)c(Cl)c1 (centres undefined) | – |
| 35% | 12% | – | FC(F)(F)c1cnc(NCCCCNC(=S)Nc2cccnc2)c(Cl)c1 | – |
| – | – | 2.9 µM | COc1ccc(Oc2ccnc(N3CCC(NC(=S)Nc4cccnc4)CC3)c2)cc1 | – |
| – | – | 1.4 µM | FC(F)(F)c1cc(N2CCC(NC(=S)Nc3cccnc3)CC2)ncc1Cl | – |
| – | – | > 100 µM | FC(F)(F)Oc1ccc(Oc2ccnc(N3CCC[C@H](NC(=S)Nc4cccnc4)C3)c2Cl)c(Cl)c1 | inhibition [7]: inactive; inhibition [8]: inactive; inhibition [9]: inactive; inhibition [10]: inactive |
| – | – | > 5 µM | S=C(Nc1cccnc1)NC1CCN(c2ncccc2Cl)CC1 | – |
| – | – | 0.096 µM | FC(F)(F)Oc1ccccc1Oc1ccnc(N2CCC(NC(=S)Nc3cccnc3)CC2)c1Cl | – |
| – | – | 0.025 µM | FC(F)(F)Oc1ccc(Oc2ccnc(N3CCC(NC(=S)Nc4cccnc4)CC3)c2Cl)cc1 | – |
| – | – | 1.4 µM | Fc1ccc(Oc2ccnc(N3CCC(NC(=S)Nc4cccnc4)CC3)c2)cc1 | – |
| – | – | 2.8 µM | FC(F)(F)Oc1ccc(Oc2ccnc(N3CCC(NC(=S)Nc4cccnc4)CC3)c2C(F)(F)F)cc1 | – |
| 59% | 9% | – | FC(F)(F)c1cnc(N2CCCC(NC(=S)Nc3cccnc3)CC2)c(Cl)c1 (centres undefined) | – |
| – | – | 100 µM | FC(F)(F)Oc1ccc(Oc2ccnc(N3CCC[C@@H](NC(=S)Nc4cccnc4)C3)c2Cl)c(Cl)c1 | – |
| 1% | 0% | – | COc1ccc(NC(=S)NC2CCN(c3ncc(C(F)(F)F)cc3Cl)CC2)cn1 | – |
| – | – | 0.026 µM | Cc1c(Oc2ccc(OC(F)(F)F)cc2)ccnc1N1CCC(NC(=S)Nc2cccnc2)CC1 | – |
| – | – | > 5 µM | COc1ccnc(N2CCC(NC(=S)Nc3cccnc3)CC2)c1 | – |
| – | – | 0.033 µM | FC(F)(F)Oc1ccc(Oc2ccnc(N3CCC(NC(=S)Nc4cccnc4)CC3)c2Cl)cc1Cl | – |
| – | – | 90 µM | FC(F)(F)Oc1ccc(Oc2ccnc(N3CCCC(NC(=S)Nc4cccnc4)C3)c2Cl)c(Cl)c1 (centres undefined) | – |
| – | – | 4.7 µM | S=C(Nc1cccnc1)NC1CCN(c2cc(OCC3CC3)ccn2)CC1 | – |
| – | – | 2.8 µM | S=C(Nc1cccnc1)NC1CCN(c2cc(OCc3ccccc3)ccn2)CC1 | – |
| – | – | 1.9 µM | FC(F)(F)c1ccc(N2CCC(NC(=S)Nc3cccnc3)CC2)nc1 | – |
| 12% | 1% | – | FC(F)(F)c1cnc(N2CCC(NC(=S)Nc3cccnc3)C2)c(Cl)c1 (centres undefined) | – |
| – | – | – | COc1ccc(N2CCN(C(=O)ON3C(=O)C4CN(C(=O)c5ccc(Oc6ccccc6)cc5)CCN4C3=O)CC2)cc1 (centres undefined) | IC50 [4]: 0.32 µM; inhibition [11]: Active |
